# ChEMBL document CHEMBL1133430, “8-Methylureido-4,5-dihydro-4-oxo-10H-imidazo[1,2-a]indeno[1,2-e]pyrazines: highly potent in vivo AMPA antagonists” (Bioorg Med Chem Lett, 2000)
# Assays:
# [1] = biological target: Glutamate receptor ionotropic, AMPA (Rattus norvegicus, UniProt P19490+P19491+P19492+P19493); test: The compound was tested for its affinity for Ionotropic glutamate receptor AMPA in in vitro binding assay on rat cortical membrane preparations using [3H]AMPA as ligand
# Glutamate NMDA receptor = test: In vitro affinity for N-methyl-D-aspartate glutamate receptor 1 using [3H]5,7-dichlorokynurenate([3H]-DCKA) as ligand; format: protein-complex assay
# Procedure, shortened: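 Competition binding on rat cerebral cortex membranes at the NMDA receptor glycine site. IC50 is the mean of at least three determinations, each using at least three test concentrations run in triplicate.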
# Mus musculus [2] = test: Tested in vivo as the dose which protected 50% of the animals from a tonic convulsion (six male CDI mice/dose of compound) after intraperitoneal administration in DBA test; format: functional
# Procedure, shortened: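 Audiogenic seizure test in DBA/2 mice. Compound given ip in 1% Tween-80 in water, 30 min before the sound challenge. Six mice per dose, three doses plus a vehicle-treated group.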
# Mus musculus [3] = test: Tested in vivo as the dose which protected 50% of the animals from a tonic convulsion (six male CDI mice/dose of compound) after intraperitoneal administration in MES test; format: functional
# Procedure, shortened: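 Maximal electroshock (MES) convulsions in male CD1 mice. Compound given ip in 1% Tween-80 in water, 30 min before challenge. Six mice per dose, at least three doses plus a vehicle-alone group. ED50 (mg/kg) is the dose protecting 50% of animals from tonic convulsion.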
# Mus musculus [4] = test: Tested in vivo as the dose which protected 50% of the animals from a tonic convulsion (six male CDI mice/dose of compound) after intravenous administration in MES test; format: functional
# Procedure, shortened: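 Maximal electroshock (MES) convulsions in male CD1 mice. Compound given iv in saline, 5 min before challenge. Six mice per dose, at least three doses plus a vehicle-alone group. ED50 (mg/kg) is the dose protecting 50% of animals from tonic convulsion.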
# Rattus norvegicus = species: Rattus norvegicus; test: The compound was tested for its inhibition of currents generated by 50 uM Kainate in Xenopus oocytes injected with rat brain mRNA; format: functional
# Procedure, shortened: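 Xenopus oocytes injected with rat brain mRNA; AMPA receptor currents evoked by a submaximal kainate concentration, recorded electrophysiologically. Drug stocks in water or DMSO, diluted into recording medium. IC50 obtained by nonlinear least-squares fit to a sigmoidal equation.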
# Mus musculus [5] = test: Tested in vivo as the dose which protected 50% of the animals from a tonic convulsion (six male CDI mice/dose of compound) after subcutaneous administration in MES test; format: functional; conditions: sc
# Procedure, shortened: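 Maximal electroshock (MES) convulsions in male CD1 mice. Compound given sc in 1% Tween-80 in water, 30 min before challenge. Six mice per dose, at least three doses plus a vehicle-alone group. ED50 (mg/kg) is the dose protecting 50% of animals from tonic convulsion.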
# [6] = Mus musculus, ip, read-out: ED50
IC50 [1],IC50 (Glutamate NMDA receptor),SMILES,further results
17000 nM,100000 nM,Oc1nc2c(n3ccnc13)Cc1c(Cl)cccc1-2,–
3300 nM,5300 nM,COc1ccc2c(c1)Cc1c-2nc(O)c2nccn12,–
8 nM,14000 nM,CNC(=O)Nc1ccc2c(c1)C(CC(=O)O)c1c-2nc(O)c2nccn12 (racemic),ED50 (Mus musculus [2]): 0.6 mg/kg; ED50 (Mus musculus [3]): 1.8 mg/kg; ED50 (Mus musculus [4]): 1 mg/kg; IC50 (Rattus norvegicus): 20 nM; ED50 (Mus musculus [5]): 2 mg/kg
3250 nM,10000 nM,CC(=O)Nc1ccc2c(c1)Cc1c-2nc(O)c2nccn12,–
1250 nM,> 100000 nM,NC(=O)Nc1ccc2c(c1)Cc1c-2nc(O)c2nccn12,–
100000 nM,> 100000 nM,Oc1nc2c(n3ccnc13)Cc1cc(-n3ccnc3)ccc1-2,–
18 nM,100000 nM,CNC(=O)Nc1ccc2c(c1)Cc1c-2nc(O)c2nccn12,–
–,–,Oc1nc2c(n3ccnc13)Cc1ccccc1-2,ED50 (Mus musculus [3]; ip): 62 mg/kg; Kb (Rattus norvegicus; Rattus norvegicus): 1.8 nM
86 nM,10000 nM,CCNC(=O)Nc1ccc2c(c1)Cc1c-2nc(O)c2nccn12,–
16000 nM,> 100000 nM,Oc1nc2c(n3ccnc13)Cc1cc(Cl)ccc1-2,–
250 nM,7800 nM,Oc1nc2c(n3ccnc13)Cc1cc(F)ccc1-2,–
300 nM,2300 nM,CNC(=O)Nc1cccc2c1Cc1c-2nc(O)c2nccn12,–
37 nM,100000 nM,CN(C)C(=O)Nc1ccc2c(c1)Cc1c-2nc(O)c2nccn12,–
30000 nM,> 100000 nM,Cc1ccc2c(c1)Cc1c-2nc(O)c2nccn12,–
39 nM,–,CNC(=O)Nc1ccc2c(c1)C(CC(=O)O)c1c-2nc(O)c2nccn12 (stereo in doubt; (-)-3),ED50 (Mus musculus [2]): 4.4 mg/kg; ED50 (Mus musculus [3]): 7 mg/kg; IC50 (Rattus norvegicus): 6.7 nM
3000 nM,180 nM,Oc1nc2c(n3ccnc13)Cc1ccc(Cl)cc1-2,–
2000 nM,> 100000 nM,Oc1nc2c(n3ccnc13)Cc1cc(Br)ccc1-2,–
30000 nM,> 100000 nM,O=S(=O)(O)c1ccc2c(c1)Cc1c-2nc(O)c2nccn12,–
900 nM,100000 nM,Oc1nc2c(n3ccnc13)Cc1c(F)cccc1-2,–
670 nM,8400 nM,CCOC(=O)Nc1ccc2c(c1)Cc1c-2nc(O)c2nccn12,–
4 nM,10000 nM,"CNC(=O)Nc1ccc2c(c1)C(CC(=O)O)c1c-2nc(O)c2nccn12 (single isomer, unassigned; (+))",ED50 (Mus musculus [2]): 0.9 mg/kg; ED50 (Mus musculus [3]): 1 mg/kg; IC50 (Rattus norvegicus): 2 nM
–,–,O=c1[nH]c2cc(-n3ccnc3)c([N+](=O)[O-])cc2[nH]c1=O [YM-90K],ED50 (Mus musculus [2]; ip): 15 mg/kg; ED50 (Mus musculus [3]; ip): 12 mg/kg; ED50 (Mus musculus [4]): 12 mg/kg; IC50 (Rattus norvegicus; Rattus norvegicus): 260 nM
> 100000 nM,2100 nM,Cc1ccc2c(c1)-c1nc(O)c3nccn3c1C2,–
970 nM,1000 nM,Oc1nc2c(n3ccnc13)Cc1ccc(F)cc1-2,–
5600 nM,22000 nM,Nc1ccc2c(c1)Cc1c-2nc(O)c2nccn12,–

SMILES,IC50 [1],IC50 (Glutamate NMDA receptor),further results
O=C(Nc1ccc2c(c1)Cc1c-2nc(O)c2nccn12)c1ccccc1,450 nM,> 100000 nM,–
O=C(Nc1ccccc1)Nc1ccc2c(c1)Cc1c-2nc(O)c2nccn12,620 nM,> 100000 nM,–
CNC(=O)Nc1ccc2c(c1)/c(=C/C(=O)O)c1c2nc(O)c2nccn21,19 nM,100000 nM,ED50 (Mus musculus [2]; [6]): 1.6 mg/kg; ED50 (Mus musculus [3]; [6]): 11 mg/kg; ED50 (Mus musculus [4]): 5.6 mg/kg; IC50 (Rattus norvegicus; Rattus norvegicus): 3 nM
O=C(Cc1ccccc1)Nc1ccc2c(c1)Cc1c-2nc(O)c2nccn12,180 nM,100000 nM,–
O=C(NCCc1ccccc1)Nc1ccc2c(c1)Cc1c-2nc(O)c2nccn12,130 nM,> 100000 nM,–
O=C(NCc1ccccc1)Nc1ccc2c(c1)Cc1c-2nc(O)c2nccn12,110 nM,100000 nM,–
